Read-outs that look alike come from different tables or passages of the source.

The target of one test is NCX1.4 (Rattus norvegicus, UniProt Q01728). As to the kind of experiment: excised inside-out patch-clamp, recombinant forward-mode. The format is biochemical. As to conditions: 5 μmol/l; exon B replaced with A in rat NCX1.3. (Patch clamp records ionic current or voltage across a cell membrane.)
In a further test the target is NCX1.1 (Homo sapiens, UniProt P32418). The test is described as above. The format is biochemical.
The test system of test [1] is mouse islets. As to the kind of experiment: glucose-stimulated insulin secretion, mouse islet perifusion. The test is classed as cell-based. Conditions: 1 μmol/l. The method, boiled down: (§1)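 Islets (BALB/c mouse, or human from three donors) preincubated 2 h at 37°C in low-glucose KRB (2.8 mmol/l glucose, 24 NaHCO3, 0.5% BSA, pH 7.4) ± 1 μmol/l test compound, with a solution change at 1 h. Groups of 25 islets perifused at 0.25 ml/min and 37°C: 10 min at 2.8 mmol/l, then 40 min at 11.1 mmol/l glucose. Fractions every 2 min; insulin by ELISA, as ng/ml per 25 islets or 11.1/2.8 fold change.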

The test system of the next test is mouse β-cells. As to the kind of experiment: membrane capacitance, depolarization-induced exocytosis in mouse β-cells. The format is cell-based. Conditions: 1 μmol/l; train of 10 depolarizations; n = 6; control 36.04 ± 4.87. The essentials: (§2)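 Islets dispersed 2 h post-isolation with 0.0025% trypsin in Ca2+-free buffer and plated on poly-D-lysine coverslips. Mouse cells cultured in medium 199, human cells in DMEM, both with 5.6 mmol/l glucose. Cells exposed to 1 μmol/l test compound for at least 5 min. Exocytosis elicited by 10 × 500-ms depolarisations (1 Hz) from −70 to 0 mV. Total is the summed capacitance increase, normalised as fF/pF. β- and α-cells identified post hoc by insulin or glucagon immunostaining.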

Test [2] has as its system cardiac L-type calcium channel. As to conditions: read-out: IC50s, cardiac L-type calcium channel; cited from earlier work.
Another test deals with β-cells. Briefly: membrane capacitance, calcium infusion experiments. The test is classed as cell-based. Conditions: 1 μmol/l; infusion of 200 nmol/l free Ca2+. The essentials: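 Whole-cell capacitance in dispersed islet cells with pipette Ca2+ buffered to 200 nmol/l free with EGTA, so Ca2+ is infused directly. Recorded with or without 1 μmol/l test compound, applied for at least 5 min. β-cells identified post hoc by insulin immunostaining.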

Another test concerns the target NCX1.3 (Homo sapiens, UniProt P32418). Briefly: excised inside-out patch-clamp, recombinant forward-mode. The test is classed as biochemical. The method, boiled down:
(§3)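 Excised inside-out patches at 22 ± 1°C from tsA201 cells 24–72 h after calcium-phosphate cotransfection with human NCX1 splice-variant cDNA plus GFP. Patch held at 0 mV. Forward-mode current elicited by raising Ca2+c […]. Peak is the maximal current after activation, late current is at 1 min, total current is the AUC. Concentration-response fitted with the Hill equation. DMSO 0.1% final.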

The test system of test [3] is mouse islets. Briefly: Fura-2 calcium imaging of mouse islets. The test is classed as cell-based.
The subject of another test is human islets. Briefly: glucose-stimulated insulin secretion, human islet perifusion. Conditions: 1 μmol/l. The test is classed as cell-based. The method, boiled down: as §1
Test [4] is described as follows: intraperitoneal glucose tolerance tests in mice. The test is classed as in vivo. Conditions: preliminary, data not shown.
In test [5] the test system is β-cell L-type calcium channels. The test is classed as cell-based, human. As to conditions: 1 μmol/l.
For test [6], the system named is β-cell L-type calcium channels. The format is cell-based, mouse. Conditions: 1 μmol/l; n = 7.
The target of another test is NCX1.11 (Homo sapiens, UniProt P32418, INS637ALLLNEL). Briefly: excised inside-out patch-clamp, recombinant forward-mode. The format is biochemical. Conditions: 5 μmol/l; n = 8. The essentials:
as §3

The next test concerns the target NCX1.7 (Homo sapiens, UniProt P32418). The test is described as above. The format is biochemical. The essentials:
as §3

Another test concerns mouse α-cells. As to the kind of experiment: membrane capacitance, depolarization-induced exocytosis in mouse α-cells. As to conditions: 1 μmol/l. The format is cell-based. The method, boiled down: as §2
For another test, the system named is human β-cells. As to the kind of experiment: membrane capacitance, depolarization-induced exocytosis in human β-cells. Conditions: 1 μmol/l; train of 10 depolarizations; n = 4; control 13.01 ± 5.64. The format is cell-based. The essentials: as §2

On to `N=C(N)SCCc1ccc(OCc2ccc([N+](=O)[O-])cc2)cc1` [KB-R7943], for which, on NCX1.4, the “FM KB-R7943 sensitivity of NCX1.4” value is “dramatically decreased FM KB-R7943 sensitivity”. Further, the “inhibition of total FM NCX1.1 activity” value on NCX1.1 (5 μmol/l) is “failed to inhibit”. The IC50 was 43 µM at NCX1.1 (read-out: IC50, inhibition of total FM NCX1.1 activity, cardiac splice variant, total current (AUC), tsA201 cells); 3 to 7 µM in test [2]; 2.15 ± 0.26 µM on NCX1.3 (read-out: IC50, FM late current NCX1.3, late current, 1 min postactivation); 5.59 ± 0.28 µM at NCX1.3 (read-out: IC50, FM peak current NCX1.3, peak current); 1.72 ± 0.09 µM on NCX1.7 (read-out: IC50, FM late current NCX1.7, late current, 1 min postactivation); 4.71 ± 0.15 µM on NCX1.7 (read-out: IC50, FM peak current NCX1.7, peak current). In the test on mouse islets [1] (2.8 mmol/l glucose), the “insulin secretion, mouse islets” value is given as “without effect”. For the same compound, the “first- and second-phase insulin secretion, mouse islets” value in the test on mouse islets [1] (11.1 mmol/l glucose) is listed as “significantly enhanced”. Moreover, the “change in total capacitance, mouse β-cells” value with mouse β-cells is given as 118.22 ± 33.48 fF/pF. Also, the “rate at which the capacitance increased, presence vs absence of KB-R7943” value with β-cells was “not significantly different”. Moreover, the “inhibition of recombinant β-cell NCX1.3 FM current” value on NCX1.3 (1 μmol/l) was ~25%. For the same compound, the “reduction in total FM NCX1.3 activity” value at NCX1.3 (5 μmol/l, n = 10) is 69.45 ± 3.12%. Also, the “rate of calcium clearance after removal of the tolbutamide/KCl challenge” value in the test with mouse islets [3] (1 μmol/l) is given as “significantly slowed”. The “increase in Ca2+c when added concurrently with tolbutamide” value with mouse islets [3] (1 μmol/l KB-R7943 + 20 μmol/l tolbutamide, 2.8 mmol/l glucose, n = 9) is 19.95 ± 6.92%. For the same compound, the “effect on Ca2+c levels when applied alone” value in the test on mouse islets [3] (1 μmol/l, 2.8 mmol/l glucose) was “failed to significantly increase”. Also, the “increase to the peak Ca2+c response” value in the test with mouse islets [3] (1 μmol/l, 11.1 mmol/l glucose challenge) is given as 83.44 ± 18.27%. Moreover, the “increase of average Ca2+c (AUC)” value in the test with mouse islets [3] (1 μmol/l, 11.1 mmol/l glucose challenge, n = 9) amounted to 79.98 ± 8.73%. Further, the “effect on Ca2+c levels in the presence of KCl” value in the test on mouse islets [3] (1 μmol/l, 15 mmol/l KCl) is “significantly increases”. Besides, the “insulin secretion, human islets” value with human islets (2.8 mmol/l glucose) is recorded as “without effect”. Also, the “first- and second-phase insulin secretion, human islets” value in the test on human islets (11.1 mmol/l glucose) is “significantly enhanced”. Besides, in test [4], the “blood glucose in intraperitoneal glucose tolerance test” value is recorded as “only showed a trend toward KB-R7943 lowering blood glucose”. In test [5], the “reduction in total Ba2+ current, human β-cells” value is listed as 29.54 ± 3.18%. Moreover, the “reduction in total Ba2+ current, mouse β-cells” value in test [6] is 32.66 ± 3.74%. The “reduction in total current, FM NCX1.11” value on NCX1.11 amounted to 64.3 ± 2.92%. Besides, the “inhibition of recombinant β-cell NCX1.7 FM current” value on NCX1.7 (1 μmol/l) was ~25%. Besides, the “reduction in total FM NCX1.7 activity” value at NCX1.7 (5 μmol/l, n = 10) is on record as 65.57 ± 3.20%. In the test on mouse α-cells, the “depolarization-induced capacitance response, mouse α-cells” value is listed as “did not significantly alter”. Moreover, the “total change in capacitance, human β-cells” value in the test on human β-cells is on record as 100.20 ± 28.82 fF/pF.
As for `CCCCNC(=O)NS(=O)(=O)c1ccc(C)cc1` [tolbutamide, Tolbutamide], the “increase in the 340/380 nm ratio (Ca2+c)” value with mouse islets [3] (20 μmol/l tolbutamide, 2.8 mmol/l glucose, n = 9) is on record as 0.45 ± 0.04. For the same compound, the “decrease of elevation in Ca2+c upon a second tolbutamide challenge” value in the test with mouse islets [3] (20 μmol/l tolbutamide, 2.8 mmol/l glucose, n = 11) stood at 21.87 ± 4.58%.

The values above are taken from PMC2889768 (Diabetes, 2010).
